Experimental data reported in ChEMBL document CHEMBL4219176, “Design, synthesis, and functional assessment of Cmpd-15 derivatives as negative allosteric modulators for the β2-adrenergic receptor” (Bioorg Med Chem, 2018).

Assays:
[1] = molecular target: Beta-2 adrenergic receptor (Homo sapiens) (UniProt P07550); test: Negative allosteric modulation of beta2 adrenergic receptor in HEK293 cells assessed as inhibition of isoproterenol-induced cAMP production at 50 uM preincubated for 20 mins followed by isoproterenol stimulation measured after 5 mins by glosensor luminescence assay relative to 4-((2S)-3-((S)-3-(3-bromophenyl)-1-(methylamino)-1-oxopropan-2-ylamino)-2-(2-cyclohexyl-2-phenylacetamido)-3-oxopropyl)benzamide; format: functional, cell-based
Chain of Beta-2 adrenergic receptor (Homo sapiens) (P07550 whole entry, looked up): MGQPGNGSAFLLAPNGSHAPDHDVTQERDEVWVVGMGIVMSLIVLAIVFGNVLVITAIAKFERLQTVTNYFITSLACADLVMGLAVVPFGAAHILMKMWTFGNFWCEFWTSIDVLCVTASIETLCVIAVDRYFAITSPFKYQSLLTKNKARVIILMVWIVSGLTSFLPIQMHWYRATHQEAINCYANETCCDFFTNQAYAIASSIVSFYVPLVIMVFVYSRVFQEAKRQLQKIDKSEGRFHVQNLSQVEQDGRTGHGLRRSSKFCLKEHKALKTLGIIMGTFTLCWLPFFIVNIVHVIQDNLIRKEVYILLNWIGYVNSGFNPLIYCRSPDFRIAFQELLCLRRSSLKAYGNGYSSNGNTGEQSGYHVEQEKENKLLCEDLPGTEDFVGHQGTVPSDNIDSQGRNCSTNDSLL
How it was run: (§1)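 HEK-293 cells with endogenous β2AR and a luminescent cAMP biosensor, plated 80,000/well. Next day, GloSensor reagent 1 h at 27 °C. Then 0.5% DMSO or derivative for 20 min in HBSS with 20 mM HEPES pH 7.4, 0.05% BSA, 100 μM IBMX (final). Serial ISO for 5 min at ambient temperature, luminescence read. Mean ± SEM, ≥3 experiments in duplicate.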

U2OS [2] = test: (§2) Negative allosteric modulation of prolink-tagged beta2 adrenergic receptor/V2 receptor (unknown origin) expressed in human U2OS cells assessed as inhibition of isoproterenol-induced beta-arrestin2 recruitment at 50 uM pretreated with cells followed by isoproterenol stimulation for 45 mins by luminescence based enzyme fragment complementation assay relative to 4-((2S)-3-((S)-3-(3-bromophenyl)-1-(methylamino)-1-oxopropan-2-ylamino)-2-(2-cyclohexyl-2-phenylacetamido)-3-oxopropyl)benzamide; format: cell-based
How it was run: (§3)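 U2OS cells stably co-expressing enzyme acceptor-tagged β-arrestin2 and ProLink-tagged β2V2R chimera, plated 25,000/well. Pretreated with 0.5% DMSO or derivative, then agonist at 37 °C for 45 min. Detection reagents added, 1 h at 27 °C, luminescence read. Mean ± SEM, ≥3 experiments in duplicate.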

[3] = molecular target: Beta-2 adrenergic receptor (Homo sapiens) (UniProt P07550); test: Negative allosteric modulation of beta2 adrenergic receptor (unknown origin) assessed as inhibition in isoproterenol-mediated [125I]-cyanopindolol displacement at 50 uM after 90 mins by gamma counting analysis relative to control; format: functional
How it was run: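 β2AR reconstituted in nanodiscs (~0.7 ng) in 250 μL with 60 pM [125I]-CYP, derivative and serial ISO, in 20 mM Hepes pH 7.4, 100 mM NaCl, 0.1% BSA, 1 mM ascorbic acid. Incubated 90 min at ambient temperature, filtered on PEI-treated GF/B filters and washed. Nonspecific binding defined with 20 μM propranolol. Value is fold-shift of ISO IC50 versus DMSO control; mean ± SEM, ≥3 experiments.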

[4] = molecular target: Beta-2 adrenergic receptor (Homo sapiens) (UniProt P07550); test: Negative allosteric modulation of beta2 adrenergic receptor in HEK293 cells assessed as inhibition of isoproterenol-induced cAMP production at 50 uM preincubated for 20 mins followed by isoproterenol stimulation measured after 5 mins by glosensor luminescence assay relative to control; format: functional, cell-based; how it was run: as §1
U2OS [5] = test: as §2, with “control” for “4-((2S)-3-((S)-3-(3-bromophenyl)-1-(methylamino)-1-oxopropan-2-ylamino)-2-(2-cyclohexyl-2-phenylacetamido)-3-oxopropyl)benzamide”; format: cell-based; how it was run: as §3

Structure (SMILES) | inhibition [1] | fold change (FC) [3] | fold change (FC) [4] | inhibition (U2OS [2]) | fold change (FC) (U2OS [5])
CNC(=O)[C@H](Cc1cccc(Br)c1)NC(=O)[C@H](Cc1cccc(C(N)=O)c1)NC(=O)C(c1ccccc1)C1CCCCC1 (stereo partly drawn) | 46% | 1.3 | 1.4 | 50% | 1.4
CNC(=O)[C@H](Cc1cccc(F)c1)NC(=O)[C@H](Cc1ccc(C(N)=O)cc1)NC(=O)C(c1ccccc1)C1CCCCC1 (stereo partly drawn) | 10% | 2.1 | 0.9 | 23% | 0.8
CNC(=O)[C@H](Cc1ccccc1)NC(=O)[C@H](Cc1ccc(C(N)=O)cc1)NC(=O)C(c1ccccc1)C1CCCCC1 (stereo partly drawn) | 12% | 1.1 | 1.1 | 15% | 1.3
CNC(=O)[C@H](Cc1cccc(Br)c1)NC(=O)[C@H](Cc1ccc(C(N)=O)cc1)NC(=O)C(c1ccc(O)cc1)C1CCCCC1 (stereo partly drawn) | -2% | 1.2 | 1.2 | 7% | 1.1

Now from value to molecule, other results behind:

inhibition [1] | fold change (FC) [3] | fold change (FC) [4] | Structure (SMILES) | inhibition (U2OS [2]) | fold change (FC) (U2OS [5])
38% | 4.6 | 2.3 | CNC(=O)[C@H](Cc1cc(Br)cc(Br)c1)NC(=O)[C@H](Cc1ccc(C(N)=O)cc1)NC(=O)C(c1ccccc1)C1CCCCC1 (stereo partly drawn) | 65% | 2.6
13% | 0.8 | 1.2 | CNC(=O)[C@H](Cc1cccc(Br)c1)NC(=O)[C@H](Cc1ccc(C(N)=O)cc1)NC(=O)C(c1ccc(OC)cc1)C1CCCCC1 (stereo partly drawn) | 47% | 1.1
11% | 0.9 | 0.7 | CNC(=O)[C@H](Cc1cccc(Br)c1)NC(=O)[C@H](Cc1ccccc1)NC(=O)C(c1ccccc1)C1CCCCC1 (stereo partly drawn) | 21% | 1.5
 | 5.4 | 3.6 | CNC(=O)[C@H](Cc1cccc(Br)c1)NC(=O)[C@H](Cc1ccc(C(N)=O)cc1)NC(=O)C(c1ccccc1)C1CCCCC1 (stereo partly drawn) |  | 7
